This note sets out measurements from ChEMBL document CHEMBL3102831 (Bioorg Med Chem Lett, 2014).

One assay relates to HUVEC. Kind of assay: Cytotoxicity against human HUVEC after 48 hrs by MTT assay. The class given is cell-based. On the technique in general: Tetrazolium dyes change colour on reduction, which living cells bring about.
Assay [1] deals with HCT-116. Kind of assay: Cytotoxicity against human HCT116 cells after 48 hrs by MTT assay. Particulars: HCT-116, 48 h. The class given is functional, cell-based.
Assay [2] can be described thus: Cytotoxicity against human SPCA2 cells after 48 hrs by MTT assay. Type of assay: functional, cell-based. To be noted: SPCA2, 48 h.
Another assay concerns HeLa. Kind of assay: Cytotoxicity against human HeLa cells after 48 hrs by MTT assay. The class given is functional, cell-based.
The test system of another assay is CNE. Description: Cytotoxicity against human CNE cells after 48 hrs by MTT assay. The class given is functional, cell-based.
The subject of the next assay is HepG2. Kind of assay: Cytotoxicity against human HepG2 cells after 48 hrs by MTT assay. Type of assay: functional, cell-based. Particulars: HepG2, 48 h.
Assay [3] deals with HCT-116. Description: Cell cycle arrest in human HCT116 cells assessed as accumulation at S phase after 48 hrs using propidium iodide staining by FACS analysis (reference value: 23.29%). The class given is functional. The method in brief: (§1)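 HCT116 cells exposed 48 h to compound at 3 and 5 µM, with untreated cells as control. Cells were stained with propidium iodide, and DNA content was measured by flow cytometry. Read-out is the percentage of cells in G1, S and G2 phases.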
Background: A flow cytometer gives signals particle by particle.

Assay [4] relates to HCT-116. Kind of assay: Induction of apoptosis in human HCT116 cells assessed as change in mitochondrial membrane potential after 24 hrs by JC-1 staining. Type of assay: functional, cell-based. The method in brief: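 HCT116 cells treated 24 h at 3 and 5 µM, with untreated cells as 24 h control. Cells were stained with JC-1 and viewed by fluorescence microscopy. Monomer was excited at 514 nm with emission 515–545 nm (green); J-aggregates were excited at 585 nm with emission 570–600 nm (red). Potential loss is read as a red-to-green shift.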

In assay [5] the test system is HCT-116. Kind of assay: Cell cycle arrest in human HCT116 cells assessed as accumulation at G1 phase after 48 hrs using propidium iodide staining by FACS analysis (reference value: 39.08%). Type of assay: functional. The method in brief: as §1

Activity calls are given as the source filed them. The rule behind the calls is not given here. Bounds are passed on as bounds.

Turning to `CCOP(=O)(OCC)C(NC(=O)c1cc(O)c2c(c1)C(=O)c1cccc(O)c1C2=O)c1cccc(C)c1` (stereo not given), the IC50 with HUVEC is more than 100 µM; with HCT-116 [1], 45.4 µM; in assay [2] it was 67.7 µM; with HeLa, 73.3 µM; in the assay on CNE it was 74.2 µM; in the assay with HepG2, 62.2 µM.

For `CCOP(=O)(OCC)C(NC(=O)c1cc(O)c2c(c1)C(=O)c1cccc(O)c1C2=O)c1cccc(Cl)c1` (stereo not given), the IC50 with HUVEC was more than 100 µM; in the assay on HCT-116 [1], 22.4 µM; in assay [2], 77 µM; in the assay with HeLa, 73.2 µM; with CNE, 45.6 µM; in the assay with HepG2, 72 µM.

As to `CCOP(=O)(OCC)C(NC(=O)c1cc(O)c2c(c1)C(=O)c1cccc(O)c1C2=O)c1ccc2ccccc2c1` (stereo not given), the IC50 (with HUVEC; in the assay on HCT-116 [1]; in [2]; in the assay with HeLa; in the assay on CNE; with HepG2) was more than 100 µM each time.

For `CCOP(=O)(OCC)C(NC(=O)c1cc(O)c2c(c1)C(=O)c1cccc(O)c1C2=O)c1ccccc1F` (stereo not given), the IC50 was more than 100 µM in the assay on HUVEC; 36.6 µM with HCT-116 [1]; 79.9 µM in [2]; 94.2 µM in the assay with HeLa; 67.6 µM in the assay with CNE; 71.2 µM in the assay on HepG2.

For the compound `CCOP(=O)(OCC)C(NC(=O)c1cc(O)c2c(c1)C(=O)c1cccc(O)c1C2=O)c1ccccc1Cl` (stereo not given), the IC50 was more than 100 µM in the assay with HUVEC; 48.2 µM with HCT-116 [1]; 28.3 µM in assay [2]; 35.2 µM with HeLa; 68 µM with CNE; 39.2 µM in the assay on HepG2.

In the case of `CCOP(=O)(OCC)C(NC(=O)c1cc(O)c2c(c1)C(=O)c1cccc(O)c1C2=O)c1cccc(Br)c1` (stereo not given), the IC50 in the assay on HUVEC is more than 100 µM; with HCT-116 [1], 40.2 µM; in assay [2] it was 75.4 µM; in the assay on HeLa, 78.2 µM; in the assay on CNE, 40.1 µM; in the assay on HepG2, 62.4 µM.

On to `CCOP(=O)(OCC)C(NC(=O)c1cc(O)c2c(c1)C(=O)c1cccc(O)c1C2=O)c1ccc(OC)cc1` (stereo not given), for which the IC50 in the assay on HUVEC is more than 100 µM; in the assay with HCT-116 [1] it was 22.1 µM; in assay [2] it was 38.9 µM; in the assay with HeLa, 40.1 µM; in the assay with CNE, 42.9 µM; in the assay with HepG2 it was 44.4 µM.

As for `CCOP(=O)(OCC)C(NC(=O)c1cc(O)c2c(c1)C(=O)c1cccc(O)c1C2=O)c1ccc(Cl)cc1` (stereo not given), the IC50 is more than 100 µM in the assay with HUVEC; 61.2 µM in the assay with HCT-116 [1]; 89.5 µM in [2]; 87.5 µM with HeLa; 55.8 µM in the assay on CNE; 87.3 µM in the assay on HepG2.

With `CCOP(=O)(OCC)C(NC(=O)c1cc(O)c2c(c1)C(=O)c1cccc(O)c1C2=O)c1ccc(F)cc1` (stereo not given), the IC50 in the assay on HUVEC was more than 100 µM; in the assay on HCT-116 [1], 57.8 µM; in assay [2], 24.3 µM; in the assay with HeLa it was 95.4 µM; in the assay on CNE it was 34.6 µM; with HepG2, 59.4 µM.

For `CCOP(=O)(OCC)C(NC(=O)c1cc(O)c2c(c1)C(=O)c1cccc(O)c1C2=O)c1ccccc1` (stereo not given), the IC50 was more than 100 µM in the assay on HUVEC; 17.8 µM in the assay on HCT-116 [1]; 27.4 µM in assay [2]; 38.2 µM in the assay on HeLa; 34.3 µM with CNE; 39.2 µM in the assay with HepG2.

For `O=c1[nH]cc(F)c(=O)[nH]1` [FLUOROURACIL], the Activity is 28% in the assay on HCT-116 [3] and 65.6% with HCT-116 [5]. The result with HCT-116 [4] was Active. The IC50 turned out to be 56 µM with HUVEC; 5.78 µM in the assay with HCT-116 [1]; 42.2 µM in [2]; 35.3 µM in the assay on HeLa; 40.2 µM in the assay with CNE; 30 µM in the assay with HepG2.

Turning to `CCOP(=O)(OCC)C(NC(=O)c1cc(O)c2c(c1)C(=O)c1cccc(O)c1C2=O)c1ccccc1OC` (stereo not given), the IC50 with HUVEC was more than 100 µM; with HCT-116 [1], 8.37 µM; in assay [2], 15 µM; in the assay on HeLa it was 25.6 µM; in the assay with CNE, 28.6 µM; in the assay on HepG2, 30 µM.

Consider `CCOP(=O)(OCC)C(NC(=O)c1cc(O)c2c(c1)C(=O)c1cccc(O)c1C2=O)c1ccccc1Br` (stereo not given), for which the IC50 in the assay on HUVEC is more than 100 µM; in the assay on HCT-116 [1], 48.9 µM; in [2], 85.5 µM; in the assay with HeLa, 79.6 µM; in the assay with CNE it was 55.7 µM; in the assay with HepG2, 88.3 µM.

`CCOP(=O)(OCC)C(NC(=O)c1cc(O)c2c(c1)C(=O)c1cccc(O)c1C2=O)c1c2ccccc2cc2ccccc12` (stereo not given): the IC50 (with HUVEC; in the assay on HCT-116 [1]; in assay [2]; with HeLa; in the assay with CNE; in the assay on HepG2) was more than 100 µM throughout.

With `CCOP(=O)(OCC)C(NC(=O)c1cc(O)c2c(c1)C(=O)c1cccc(O)c1C2=O)c1ccc(C)cc1` (stereo not given), the IC50 was more than 100 µM in the assay on HUVEC; 54.3 µM in the assay on HCT-116 [1]; 74.4 µM in assay [2]; 89 µM in the assay on HeLa; 79.4 µM in the assay with CNE; 77.9 µM in the assay with HepG2.

As for `CCOP(=O)(OCC)C(NC(=O)c1cc(O)c2c(c1)C(=O)c1cccc(O)c1C2=O)c1cccc(F)c1` (stereo not given), the IC50 was more than 100 µM in the assay with HUVEC; 16.7 µM in the assay with HCT-116 [1]; 55.4 µM in [2]; 64.8 µM in the assay on HeLa; 49.2 µM in the assay with CNE; 56.8 µM in the assay on HepG2.

`CCOP(=O)(OCC)C(NC(=O)c1cc(O)c2c(c1)C(=O)c1cccc(O)c1C2=O)c1ccc(Br)cc1` (stereo not given): the IC50 with HUVEC is more than 100 µM; in the assay on HCT-116 [1], 65.5 µM; in assay [2] it was 88.2 µM; in the assay with HeLa it was 98.2 µM; with CNE, 42.5 µM; in the assay with HepG2 it was 94.2 µM.

The term IC50 denotes the point on the concentration scale where inhibition reaches its midpoint.
